Laboratory results reported in ChEMBL document CHEMBL1123794, “Synthesis, conformation, and dopaminergic activity of 5,6-ethano-bridged derivatives of selective dopaminergic 3-benzazepines” (J Med Chem, 1987).

Key:
[1] = Tested for dopamine-sensitive adenylate cyclase stimulation expressed as ED50; assay type: functional
In short: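 EC50 is the concentration giving 50% of the maximal adenylate cyclase stimulation attainable with that same compound.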

[2] = target: D(1A) dopamine receptor (Rattus norvegicus) (UniProt P18901); assay: Inhibitory activity against Dopamine receptor D1 by displacement of [3H]fenoldopam from homogenated rat striatum
[3] = Tested for dopamine-sensitive adenylate cyclase stimulation expressed as %DA stimulation at 10 uM; assay type: functional
[4] = target: D(2) dopamine receptor (Bos taurus) (UniProt P20288); assay: Inhibitory activity against Dopamine receptor D2 by displacement of [3H]spiroperidol from bovine pituitary at 10 uM
[5] = Tested for dopamine-sensitive adenylate cyclase stimulation; assay type: functional

Chain of D(1A) dopamine receptor (Rattus norvegicus) (P18901 whole entry): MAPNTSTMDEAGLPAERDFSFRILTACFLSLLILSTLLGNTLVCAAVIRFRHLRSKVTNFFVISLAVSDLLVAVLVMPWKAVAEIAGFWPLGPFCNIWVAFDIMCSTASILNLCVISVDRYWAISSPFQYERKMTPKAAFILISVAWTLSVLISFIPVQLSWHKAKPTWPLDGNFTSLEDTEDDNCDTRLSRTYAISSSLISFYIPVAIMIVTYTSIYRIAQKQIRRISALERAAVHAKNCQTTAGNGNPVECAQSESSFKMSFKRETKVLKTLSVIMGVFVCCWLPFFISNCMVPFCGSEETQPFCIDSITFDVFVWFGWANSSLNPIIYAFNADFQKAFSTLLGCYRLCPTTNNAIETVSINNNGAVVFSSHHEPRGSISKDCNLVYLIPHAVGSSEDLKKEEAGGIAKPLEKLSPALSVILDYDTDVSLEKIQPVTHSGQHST
Chain of D(2) dopamine receptor (Bos taurus) (P20288 whole entry): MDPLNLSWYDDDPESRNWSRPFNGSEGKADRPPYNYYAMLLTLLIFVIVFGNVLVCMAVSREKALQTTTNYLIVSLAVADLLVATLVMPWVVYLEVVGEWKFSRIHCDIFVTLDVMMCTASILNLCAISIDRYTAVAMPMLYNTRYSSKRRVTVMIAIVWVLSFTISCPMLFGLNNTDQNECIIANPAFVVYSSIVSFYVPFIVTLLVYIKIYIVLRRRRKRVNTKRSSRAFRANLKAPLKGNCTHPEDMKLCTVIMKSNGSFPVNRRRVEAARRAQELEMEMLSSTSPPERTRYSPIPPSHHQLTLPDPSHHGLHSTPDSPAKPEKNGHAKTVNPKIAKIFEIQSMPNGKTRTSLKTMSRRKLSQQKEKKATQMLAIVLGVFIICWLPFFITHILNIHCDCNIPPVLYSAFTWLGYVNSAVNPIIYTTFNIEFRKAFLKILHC

ED50 [1] [nM] | K bind [2] [µM] | DA stim [3] [%] | inhibition [4] [%] | Control [5] [%] | SMILES
430 | 0.024 | 62 | 14 |  | Oc1cc2c3c(c1O)CC[C@@H]3CNC[C@@H]2c1ccccc1
3500 |  |  |  |  | NCCc1ccc(O)c(O)c1
 | 1.22 | 15 | 0 | 20 | Oc1cc2c3c(c1O)CC[C@H]3CNC[C@@H]2c1ccccc1
63 | 0.0051 | 66 |  |  | Oc1cc2c(cc1O)[C@@H](c1ccccc1)CNCC2
